{
  "source": "paper PMC7188312",
  "about": "(Nature, 2019)",
  "key": {"[1]": {"test_system": "E. coli MG1655", "experiment": "LPS binding assay", "type": "cell-based", "conditions": "LPS from E. coli O55:B5, 0.5–100 μg ml^−1", "method_in_brief": "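Microbroth dilution: E. coli MG1655 at OD600 0.001 in cation-adjusted MHIIB was added to wells holding purified E. coli O55:B5 LPS (0.5–100 μg ml−1) plus serially diluted test compound or polymyxin B. Plates were incubated overnight at 37°C. The growth-inhibiting concentration was read by eye, with and without LPS.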"}, "[2]": {"test_system": "K. pneumoniae", "conditions": "cited from earlier work"}, "[3]": {"test_system": "E. coli", "conditions": "cited from earlier work"}, "[4]": {"test_system": "K. pneumoniae clinical isolates", "experiment": "microbe, parasite or virus in culture", "type": "cell-based", "conditions": "Klebsiella pneumoniae, K. pneumoniae ESBL JMI 1052654"}, "[5]": {"test_system": "Bacteroides xylanisolvens KLE 2253", "experiment": "MIC, microbroth dilution, anaerobic", "type": "cell-based", "conditions": "KLE2253"}, "[6]": {"test_system": "Stenotrophomonas maltophilia KLE 11416", "experiment": "MIC, microbroth dilution, anaerobic", "type": "cell-based", "conditions": "KLE11416"}, "[7]": {"test_system": "E. coli clinical isolates", "experiment": "microbe, parasite or virus in culture", "type": "cell-based", "conditions": "Escherichia coli, E. coli ESBL JMI 1043856"}, "[8]": {"test_system": "Bacteroides caccae KLE 2423", "experiment": "MIC, microbroth dilution, anaerobic", "type": "cell-based", "conditions": "KLE2423"}, "[9]": {"experiment": "Cytotoxicity, microplate Alamar Blue assay", "type": "cell-based", "conditions": "human, FaDu pharynx squamous cell carcinoma cells (ATCC HTB-43)", "method_in_brief": "(§1)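 FaDu, HepG2 and HEK293-RFP cells were grown in Eagle's MEM with 10% FBS at 37°C, 5% CO2. Cells were seeded in exponential growth, and after 24 h the medium was replaced with fresh medium holding 2-fold serial dilutions of test compound made in water. After 72 h, resazurin was added to a final 0.15 mM. […] was read 3 h later. Biological replicates.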"}, "[10]": {"test_system": "Salmonella Typhimurium LT2 ATCC 19585", "experiment": "MIC, microbroth dilution, anaerobic", "type": "cell-based", "conditions": "Salmonella enterica, ATCC19585|TYPHIMURIUM"}, "[11]": {"test_system": "Haemophilus parainfluenzae KLE 2367", "experiment": "MIC, microbroth dilution, anaerobic", "type": "cell-based", "conditions": "KLE2367"}, "[12]": {"test_system": "E. coli AR350 (mcr-1)", "experiment": "MIC, microbroth dilution", "type": "cell-based", "conditions": "Escherichia coli"}, "[13]": {"test_system": "Pseudomonas aeruginosa PAO1", "experiment": "MIC, microbroth dilution", "type": "cell-based"}, "[14]": {"experiment": "Cytotoxicity, microplate Alamar Blue assay", "type": "cell-based", "conditions": "human, HepG2 liver hepatocellular carcinoma cells (ATCC HB-8065)", "method_in_brief": "as §1"}, "[15]": {"test_system": "Faecalibacterium prausnitzii KLE 2243", "experiment": "MIC, microbroth dilution, anaerobic", "type": "cell-based", "conditions": "KLE2243"}, "[16]": {"test_system": "Acinetobacter baumannii ATCC 17978", "experiment": "MIC, microbroth dilution", "type": "cell-based", "conditions": "ATCC17978"}, "[17]": {"test_system": "Enterobacter cloacae ATCC 13047", "experiment": "MIC, microbroth dilution, anaerobic", "type": "cell-based", "conditions": "ATCC13047"}, "[18]": {"test_system": "Bacteroides fragilis ATCC 25285", "experiment": "MIC, microbroth dilution, anaerobic", "type": "cell-based", "conditions": "ATCC25285"}, "[19]": {"experiment": "Cytotoxicity, microplate Alamar Blue assay", "type": "cell-based", "conditions": "human", "method_in_brief": "as §1"}, "[20]": {"test_system": "Proteus mirabilis KLE 2600", "experiment": "MIC, microbroth dilution, anaerobic", "type": "cell-based", "conditions": "KLE2600"}, "[21]": {"test_system": "Mycobacterium tuberculosis mc^26020", "experiment": "MIC, resazurin", "type": "cell-based"}, "[22]": {"test_system": "Klebsiella pneumoniae ATCC 700603", "experiment": "MIC, microbroth dilution", "type": "cell-based"}, "[23]": {"test_system": "P. aeruginosa pmrB 523C>T", "experiment": "MIC, microbroth dilution", "type": "cell-based", "conditions": "Pseudomonas aeruginosa"}, "[24]": {"molecular_target": "WT BAM (BamA of BAM) (Escherichia coli, UniProt P0A940)", "experiment": "Isothermal Titration Calorimetry", "type": "binding, E. coli", "conditions": "same concentration range as darobactin", "method_in_brief": "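BAM was expressed with 0.5 mM IPTG for 3 h, extracted from membranes in DDM and Ni-NTA purified. ITC ran at 25°C in duplicate: 20 μM BAM in 1xPBS with 0.05% DDM in the cell, 200 μM ligand in the syringe, 20 injections 300 s apart, stirring at 300 rpm. Ligand-into-buffer heats were measured as a control. Data were fitted to an independent binding model.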"}, "[25]": {"molecular_target": "BAM complex, wild type (Escherichia coli, UniProt P0A940)", "experiment": "BAM folding assay", "type": "biochemical, E. coli", "conditions": "WT BAM-nanodiscs, increasing concentrations"}, "[26]": {"molecular_target": "BAM complex (BamABCDE), wild type (E. coli) (UniProt P0A940)", "experiment": "ITC"}},
  "data": [
    {"compound": "polymyxin B", "values": [
      {"measurement": "effect of added purified LPS on antibiotic activity (MIC)", "setting": "[1]", "result": "antagonized polymyxin activity"}
    ]},
    {"compound": "NC(N)=NC(=O)CC(Nc1nc(N=C(N)N)nc(NC2CCC(NC(=O)Cn3nnc(-c4ccc(F)cc4)n3)CC2)n1)C1CC1", "note": "(centres unmarked) [MRL-494]", "values": [
      {"measurement": "MIC", "setting": "[2]", "result": 62, "unit": "µg/mL"},
      {"measurement": "MIC", "setting": "[3]", "result": 15, "unit": "µg/mL"}
    ]},
    {"compound": "CC1(C)S[C@@H]2[C@H](NC(=O)[C@H](N)c3ccccc3)C(=O)N2[C@H]1C(=O)O", "note": "[ampicillin]", "values": [
      {"measurement": "MIC", "setting": "[4]", "result": "> 128", "unit": "µg/mL"},
      {"measurement": "MIC", "setting": "[5]", "result": 1, "unit": "µg/mL"},
      {"measurement": "MIC", "setting": "[6]", "result": "> 128", "unit": "µg/mL"},
      {"measurement": "MIC", "setting": "[7]", "result": "> 128", "unit": "µg/mL"},
      {"measurement": "MIC", "setting": "[8]", "result": 2, "unit": "µg/mL"},
      {"measurement": "IC50 at 72 h", "setting": "[9]", "result": "> 128", "unit": "µg/mL"},
      {"measurement": "MIC", "setting": "[10]", "result": 2, "unit": "µg/mL"},
      {"measurement": "MIC", "setting": "[11]", "result": 128, "unit": "µg/mL"},
      {"measurement": "MIC", "setting": "[12]", "result": "> 128", "unit": "µg/mL"},
      {"measurement": "MIC", "setting": "[13]", "result": "> 128", "unit": "µg/mL"},
      {"measurement": "IC50 at 72 h", "setting": "[14]", "result": "> 128", "unit": "µg/mL"},
      {"measurement": "MIC", "setting": "[15]", "result": 64, "unit": "µg/mL"},
      {"measurement": "MIC", "setting": "[16]", "result": 64, "unit": "µg/mL"},
      {"measurement": "MIC", "setting": "[17]", "result": "> 128", "unit": "µg/mL"},
      {"measurement": "MIC", "setting": "[18]", "result": 128, "unit": "µg/mL"},
      {"measurement": "IC50 at 72 h", "setting": "[19]", "result": "> 128", "unit": "µg/mL"},
      {"measurement": "MIC", "setting": "[20]", "result": "> 128", "unit": "µg/mL"},
      {"measurement": "MIC", "setting": "[21]", "result": 16, "unit": "µg/mL"},
      {"measurement": "MIC", "setting": "[22]; ATCC700603", "result": 128, "unit": "µg/mL"},
      {"measurement": "MIC", "setting": "[22]; ATCC700603, K. pneumoniae ATCC700603 (SHV-18)", "result": "> 128", "unit": "µg/mL"},
      {"measurement": "MIC", "setting": "[23]", "result": "> 128", "unit": "µg/mL"}
    ]},
    {"compound": "WNWSKSF", "values": [
      {"measurement": "binding to BAM by ITC", "setting": "[24]", "result": "no binding"},
      {"measurement": "inhibition of BAM-ND activity", "setting": "[25]", "result": "only minimal effects"},
      {"measurement": "inhibition of BAM-ND activity", "setting": "[25]; listed as linear peptide", "result": "no inhibitory activity"}
    ]},
    {"compound": "darobactin (peptide)", "values": [
      {"measurement": "Kd", "setting": "[26]", "result": 1200, "unit": "nM"},
      {"measurement": "dH", "setting": "[26]", "result": -25, "unit": "kcal/mol"}
    ]}
  ]
}
